Screening results as filed in PubChem BioAssay.
bCat nuc transl – beta-catenin nuclear translocation modulation | nuclear translocation activity, % at 5 µM | AID 1665 | 190,000 tested, 0.3% active | HeLa beta-catenin nuclear translocation, immunofluorescence imaging;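 active = nuclear translocation activity above 50% at 5 µM, with a well cell count of 50 or more; inconclusive = wells under 50 cells across six images, flagged as toxic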;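 note: per-cell ratio of nuclear to cytoplasmic median beta-catenin stain intensity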
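System: Human HeLa cells, endogenous beta-catenin | Compound dosing: 5 µM primary, 0.02–20 µM confirmation | Timing: 24 h compound exposure at 37°C, 5% CO2 | Measured by: Fluorescence imaging of beta-catenin antibody stain plus DAPI | Read-out basis: % activation of per-cell nuclear versus cytoplasmic median beta-catenin signal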
Dynein transport – dynein cargo transport inhibition. z-score, hits read low. 220,000 tested, 0.47% active. AID 1381. 3617.4 mouse cells, GR-EGFP nuclear translocation imaging; test concentration mostly 20 µM; stimulated with dexamethasone, 1 µM; hits give low values;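 active = plate z-score of nuclear minus cytoplasmic receptor signal below a set negative limit, without overly bright fluorescence or cell loss, cut at about -3.5 in these data, passing the limit was not always enough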;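 note: z-score of nuclear minus cytoplasmic ring GR-EGFP intensity difference per well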
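medium = tetracycline-free induction medium containing charcoal-stripped FBS | also added = 1.0 µM final dexamethasone stimulus | schedule = 48 h induction, 1 h compound, 30 min dex at 37 °C | technique = fixed, Hoechst-stained cells imaged at 10x for EGFP | measure = GR-EGFP nuclear translocation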
Lmaj promast – Leishmania major promastigote growth inhibition | inhibition, % at 10 µM | AID 1063 | Leishmania major promastigotes, resazurin fluorescence viability | 200,000 tested, 9% active; in the data active = inhibition above about 50%;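 note: promastigotes grown with compound for 44 hours at 28 °C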
HSV replic up – HSV replication enhancement | AID 1956 | HSV replication augmentation in cells, fold increase | 220,000 tested, 0.005% active | maximum fold increase; in the data active = maximum fold increase above about 1.5; inconclusive = no clear call, values can overlap the other calls; tested in PC3 cells
MT stabilize HCS – stabilizes microtubules in HeLa cells | HeLa tubulin immunostaining HCS, 24 h; share of cells brighter than vehicle mean+2SD | % tubulin-high responders, % at 10 µM | 200,000 tested, 0.83% active | AID 2205;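 active = plate Z-score above 3 for both tubulin-high and condensed-nucleus cell shares, with cell loss under 80%, at 10 µM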;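 note: anti alpha tubulin signal scored within the nucleus-defined area of each cell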
Large screens that a line does not name were inactive. Sampled rows, rich in hits. Any-hit rate of the full collection: about 8.9%.

COc1ccccc1NC(=O)N1CCCC(c2nc3c(nnn3Cc3ccc(C)cc3)c(=O)[nH]2)C1 (centres undefined)	Lmaj promast 52
O=C(CCCCCNC(=O)c1ccccc1)N/N=C/c1ccccc1O	none
COc1ccc(CN2CCN(C(=O)c3ccco3)CC2)cc1OC	none
Cc1c(N2C(=O)C(=O)/C(=C(/O)c3ccc(Cl)cc3)C2c2ccccc2)c(=O)n(-c2ccccc2)n1C (centres undefined)	none
Cc1ccc(CC(NC(=O)c2ccccc2)C(=O)NC(Cc2ccccc2)C(=O)O)cc1 (centres undefined)	none
O=C(CCN1CCN(Cc2ccccc2)CC1)Nc1cccc(Cl)c1	Lmaj promast 89
Cc1[nH]c2ccc(F)cc2c1CCN(Cc1ccco1)C(=S)NC(C)(C)C	none
Fc1ccc(CN2CCSCC2)cc1Br	none
O=C(/C(=N\Nc1ccc([N+](=O)[O-])cc1)Sc1nnnn1-c1ccccc1)c1ccccc1	none
CCc1ccc(-c2nc(C(N)=O)c3[nH]c(=O)n(-c4ccccc4OC)c3n2)cc1	MT stabilize HCS 17
COc1cccc(/C=N/NC(=O)C(=O)NCc2cccnc2)c1O	Lmaj promast 98
CC(C)(C)C(C(Oc1ccc(Cl)cc1)n1cncn1)n1nnnc1C(c1cccc(Cl)c1)N1CCCCC1 (centres undefined)	Lmaj promast 65
O=C(CN1CCOCC1)N/N=C/C=C/c1ccccc1	none
O=C(Nc1ccc2c(c1)OCCO2)c1cccc(S(=O)(=O)N2CCOCC2)c1	none
Clc1ccc(C[n+]2cc(-c3ccccc3)n3c2CCCCC3)c(Cl)c1	Lmaj promast 100
COc1cc(C(c2c(C)[nH][nH]c2=O)c2c(C)[nH][nH]c2=O)ccc1OC(=O)c1cccc([N+](=O)[O-])c1	none
O=C(CSc1nc(-c2ccccc2F)nc2nc[nH]c12)Nc1c(Cl)cc(Cl)cc1Cl	none
CC(O)CNc1nc2sc3c(c2c(=O)n1Cc1ccco1)CCCCC3 (centres undefined)	none (no result: Lmaj promast, MT stabilize HCS)
Cc1ccc(C)c(NC(=O)CN(C)C(=O)CCN2C(=O)c3ccccc3C2=O)c1	none
CCOC(=O)c1sc(NC(=O)Nc2ccccc2Cl)cc1C	Lmaj promast 79.8
O=C(Oc1ccc(-c2ccccc2)cc1)N1CCCCC1	none
Cc1cc(NC(=O)/C=C/c2ccccc2Cl)no1	none
COc1ccc(NC(=O)c2c(F)cccc2F)cc1S(=O)(=O)Nc1ccc(Br)cc1	Lmaj promast 52
O=C(CSc1ccc2ccccc2n1)NCCC1=CCCCC1	none
COc1cccc(OCC(O)CN2CCC(Cc3ccccc3)CC2)c1 (centres undefined)	Lmaj promast 95
C/C(=N\NC(=O)Cc1c(C)[nH][nH]c1=O)c1ccc2ccccc2c1	none
CCCOc1c(OC)cccc1C1CC(=O)Nc2cc3c(cc21)OCO3 (centres undefined)	MT stabilize HCS 37.0
O=S1(=O)CCC(NC(=S)Nc2ccc(Cl)cc2)C1 (centres undefined)	none
Cc1ccc(C(=O)n2cnnc2N)cc1C	none
O=C(NC(n1ccc(=O)[nH]c1=O)C(Cl)(Cl)Cl)C12CC3CC(CC(C3)C1)C2 (centres undefined)	none (no result: Lmaj promast, MT stabilize HCS)
CCC(=O)Nc1nnc(SCC(=O)c2ccc3c(c2)Cc2ccccc2-3)s1	none
COc1cc(/C=C2/CCC/C(=C\c3cc(O)c(OC)c(Cl)c3)C2=O)cc(Cl)c1O	Lmaj promast 91 (no result: bCat nuc transl, HSV replic up)
CCN(Cc1ccccc1)C(=O)c1c[nH]c2ccc(S(=O)(=O)N(C)CCC#N)cc2c1=O	none
COc1ccc(/C=C2\SC(=N)N(c3nccs3)C2=O)cc1OC	Lmaj promast 97
CCOC(=O)C1(CCc2ccccc2)CCN(C(=O)c2ccoc2)CC1	none
O=C(O)c1ccc(NC(=S)N2CCCCC2)cc1	none
Cc1ccc(NC(=S)N(CCCN2CCOCC2)Cc2cccs2)c(C)c1	Lmaj promast 69
COc1cc2c(cc1OC)C1Cc3ccc(OC)c(OC)c3CN1CC2 (centres undefined)	Lmaj promast 95
O=C(Nc1cccc2cccnc12)c1cccnc1	none
CNCCOc1ccc(Cl)c(Cl)c1	none
CN(C)c1ccc(/C=N\NC(=O)c2ccc(Cn3cc(Cl)cn3)cc2)cc1	MT stabilize HCS 29.5
CCOC(=O)Cc1csc(NC(=O)c2ccc(S(=O)(=O)N(CCOC)CCOC)cc2)n1	none
c1ccc(CCn2nnnc2C(c2cccnc2)N2CCN(c3nc4ccccc4s3)CC2)cc1 (centres undefined)	Lmaj promast 100
CNC(=O)Nc1cc(C(F)(F)F)cc(C(F)(F)F)c1	none (no result: Lmaj promast, MT stabilize HCS)
CC(Cc1cccs1)NC(=S)Nc1ccc(F)cc1 (centres undefined)	Lmaj promast 51 (no result: bCat nuc transl)
CCOC(=O)c1sc(NC(=O)c2cccc(S(=O)(=O)N3c4ccccc4CC3C)c2)cc1C (centres undefined)	Lmaj promast 61.7
COc1ccc(/C=N/NC(=O)c2ccc(N(C)S(=O)(=O)c3ccccc3)cc2)cc1OC	Lmaj promast 67.0
CCn1c(=O)c(C(=O)CN2CCN(S(=O)(=O)c3cc(C)ccc3C)CC2)c(N)n(Cc2ccccc2)c1=O	Lmaj promast 65
O=C1/C(=C\c2ccc(O)c(O)c2)C(c2ccccc2)=NN1c1ccccc1	Lmaj promast 98.5
CC(NC(=O)C(Cc1ccccc1)NC(=O)c1ccccc1)C(=O)O (centres undefined)	Lmaj promast 85
Oc1ccc(C(=S)N2CCN(c3cccc(Cl)c3)CC2)cc1	none
O=C(Nc1ccc(F)cc1)c1ccccc1Oc1ccc(C(F)(F)F)cc1[N+](=O)[O-]	Lmaj promast 97
CCOc1ccc(Nc2nc(NCC3CCCO3)c3ccccc3n2)cc1 (centres undefined)	Lmaj promast 100.7
CC(C)N(CC#CCC(O)(c1ccccc1)c1ccccc1)C(C)C	Lmaj promast 87.8
CCO[C@@H]1OC(C(=O)NCc2ccccc2)=C[C@H](C2CCCCC2)[C@H]1CCCO	Lmaj promast 51
CCN1CCCc2cc(CN(CCN3CCOCC3)C(=S)Nc3ccc(C)cc3)ccc21	none
O=C(CNC(=O)c1ccccc1)OCc1cccc([N+](=O)[O-])c1	Lmaj promast 56
COc1ccc(/C(C)=N/Nc2ccc(C(=O)O)cc2)cc1OC	Lmaj promast 51
O=C(NN=C1CCCC1)c1[nH]c2ccc(Br)cc2c1-c1ccccc1	none (no result: Lmaj promast, MT stabilize HCS)
CCn1cc(C(=O)NC2CCC(C)CC2)c(=O)c2cc(S(=O)(=O)N3CCCCC3)ccc21 (centres undefined)	Lmaj promast 76 (no result: bCat nuc transl)
COC(=O)c1oc2c(c1C)C(=O)CC(C)(C)C2	none
N#CC(C#N)=C1C=CC=CN1/C(=C\c1ccccc1)C(=O)c1cccs1	HSV replic up inconclusive
CCc1c(C)nc2ncnn2c1NCCc1ccc(OC)cc1	bCat nuc transl 85.0, MT stabilize HCS 37.1
Cc1ccc(Nc2cc(C)nc(NCc3ccccc3)n2)cc1	Lmaj promast 100, MT stabilize HCS 30
C=CCc1ccc(OCC(O)CN2CCN(Cc3ccc(Cl)cc3)CC2)c(OC)c1 (centres undefined)	Lmaj promast 93
COc1ccc(CN2CCC(N3CCC(C(=O)N4CCOCC4)CC3)CC2)c(F)c1	Lmaj promast 78.0
c1ccc(-c2oc3ncnc(NCCN4CCOCC4)c3c2-c2ccccc2)cc1	Lmaj promast 98 (no result: HSV replic up)
CC(C)CN1CCN(C2CCN(C(C)C)CC2)C(CCO)C1 (centres undefined)	none
O=C(NC(=Nc1nc2ccccc2o1)NC(=O)c1ccccc1)c1ccccc1	none
c1cnc2nc(-c3ccc4c(c3)OCO4)cn2c1	none
Cc1ccc(-n2[nH]c(C)c(C=Nc3ccc(S(=O)(=O)N4CCOCC4)cc3)c2=O)c(C)c1	Lmaj promast 51.9
